Source: PubChem (several laboratories)
An excerpt weighted towards active compounds, which were near 2.5% of everything screened.
Insulin prom inh = inhibitors of insulin promoter-driven GFP, primary screen, imaging, TRM-6 cells (human fetal islet line), eGFP reporter, cell count; reporter expression induced with tamoxifen; inhibition, % at 2 µM; 130,000 compounds, 0.9% hits;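 active = inhibition above the mean plus 3 SD, with well images judged a real hit on visual review, cut at about 60% in these data, passing the limit was not always enough; inconclusive = inhibition over the cutoff but images rejected on review; inactive = inhibition not above the cutoff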
NPY2 pot ag = NPY-Y2 potentiators or agonists, primary screen, cell-based. Neuropeptide Y receptor type 2 (Homo sapiens), P49146. cells expressing NPY-Y2, potentiator/agonist read-out. activation, % at 3.6 µM. 220,000 compounds, 0.45% hits; in the data active = activation above about 27%;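 note: cells stimulated with NPY near EC25 plus isoproterenol at EC100; 0% = vehicle plus submaximal agonist and 100% = vehicle plus saturating agonist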
NPY-Y2 antag = NPY-Y2 receptor antagonists, primary screen, cell-based | Neuropeptide Y receptor type 2 (Homo sapiens), P49146 | NPY-Y2 expressing cells, antagonist mode | inhibition, % at 2.7 µM | 140,000 compounds, 0.99% hits | AID 793, 2007;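 note: 0% = vehicle with agonist challenge and 100% = reference antagonist with challenge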
Ins promoter up = insulin promoter activators in MIN6 cells, imaging, high-content screening, mouse beta cells. MIN6 insulin promoter-GFP reporter; hits give high values. z-score at 5 µM. 190,000 compounds, 0.3% hits;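 active = z-score above 3 at 5 µM with at least 500 cells counted in the well; inconclusive = wells under 500 cells, flagged as cytotoxic or low count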
NPY1 pot ag = NPY-Y1 receptor potentiators or agonists, primary screen, cell-based. AID 1304, 2008. NPY-Y1 expressing cells, potentiator/agonist activation. 220,000 compounds, 0.37% hits. activation, % at 3.6 µM. Neuropeptide Y receptor type 1 (Homo sapiens), P25929; in the data active = activation above about 33%, passing the limit was not always enough;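 note: cells stimulated with NPY at EC10 then isoproterenol at EC100; 0% = low agonist plus stimulus and 100% = saturating agonist plus stimulus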
Target sequence (P25929 whole entry, looked up): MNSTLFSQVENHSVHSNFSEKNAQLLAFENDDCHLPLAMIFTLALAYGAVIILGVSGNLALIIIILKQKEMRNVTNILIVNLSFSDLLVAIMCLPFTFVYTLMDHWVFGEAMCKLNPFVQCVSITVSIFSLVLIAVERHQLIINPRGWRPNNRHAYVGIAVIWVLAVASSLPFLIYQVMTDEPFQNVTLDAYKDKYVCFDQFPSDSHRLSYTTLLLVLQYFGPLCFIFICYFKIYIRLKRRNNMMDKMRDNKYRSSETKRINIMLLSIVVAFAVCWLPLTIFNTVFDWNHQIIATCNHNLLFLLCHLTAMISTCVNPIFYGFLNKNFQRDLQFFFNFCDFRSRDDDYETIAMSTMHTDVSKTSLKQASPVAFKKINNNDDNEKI
NPY-Y1 antag = NPY-Y1 receptor antagonists, primary screen, cell-based; Neuropeptide Y receptor type 1 (Homo sapiens), P25929; HEK293-CNG Y1 cells, membrane potential fluorescence; NPY at EC95, then isoproterenol; inhibition, % at 3.6 µM; 200,000 compounds, 1% hits; AID 1040, 2008;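 active = inhibition above the campaign mean inhibition of all tested compounds plus 3 SD, cut at about 20% in these data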;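 note: 0% = DMSO wells given NPY plus isoproterenol and 100% = isoproterenol alone without NPY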
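Material: HEK293 cells co-expressing NPY Y1 receptor and cyclic-nucleotide gated channel. Timing: compound incubation 1 h at room temperature, readout 45 min post-stimulation. Signal: fluorescence, membrane potential probe.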
NPY1 antag conf = NPY-Y1 receptor antagonists, retest of hits, confirmation, HEK293-CNG cells, membrane potential fluorescence, triplicate. inhibition, % at 3.6 µM. cAMP; NPY challenge against isoproterenol-raised cAMP. shares compounds with NPY-Y1 antag. 1,200 compounds, 21% hits; in the data active = inhibition above about 20%;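 note: 0% = vehicle with agonist plus stimulus and 100% = stimulus alone without agonist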
NPY2 antag ctr = NPY-Y2 receptor antagonists, selectivity check, confirmation, counter-screen for NPY-Y1 antagonist project, HEK293-CNG cells, membrane potential fluorescence, triplicate | 1,200 compounds, 28% hits | inhibition, % at 3.6 µM | antagonism; cells given NPY, then isoproterenol | AID 1255, 2008 | shares compounds with NPY-Y1 antag;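 note: 0% = DMSO with agonist challenge and 100% = reference antagonist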
An asterisk follows results filed as active; ? = inconclusive; · = no result shown. Cut-off read from the data, not from the text of the source, unless noted: active = inhibition above about 17%; inactive = the rest.

SMILES	Insulin prom inh	NPY2 pot ag	NPY-Y2 antag	Ins promoter up	NPY1 pot ag	NPY-Y1 antag	NPY1 antag conf	NPY2 antag ctr
O=C(C1c2ccccc2C(=O)N2CCc3ccccc3C12)N1CCN(Cc2ccccc2)CC1 (configuration not stated)	17	-1	10	-0.06	6	22*	6	3
CCCOC(=O)C(C)n1c(-c2ccccc2)nc2ccccc2c1=O (configuration not stated)	25	-66	14	-0.86	-58	33*	13	11
CCN(Cc1ccccc1)C(=O)c1nn(-c2ccc(OC)cc2)c(=O)c2c1c1ccccc1n2C	-20	-9	·	-0.83	-36	38*	43*	24*
CCCn1c(C(=O)OC)cc2c1ccn2-c1ccc(F)cc1	40	-16	9	-1.4	-18	55*	18	16
O=C(c1cnn2c(C(F)(F)F)cc(-c3ccco3)nc12)N1CCc2ccccc2C1	-29	-18	11	-0.41	-49	21*	10	7
O=C(NN=C1CCCCC1)c1ccccc1OCc1ccc(F)cc1	7	-44	5	0.45	-52	30*	-2	3
CCn1c(=O)n(CC)c2cc([N+](=O)[O-])ccc21	16	-20	0	·	13	-4	·	·
CC(C)(C)c1ccc(C(=O)CC(Sc2ccc(Cl)cc2)C(=O)O)cc1 (configuration not stated)	·	6	·	1.3	11	0	·	·
CC(C)CCOc1ccc(/C=C2\CCn3c2nc2cc(C(=O)O)ccc2c3=O)cc1	·	11	·	-0.02	3	-7	·	·
COc1ccc(OC)c(C2=Nn3c(nnc3-c3cc(OC)c(OC)c(OC)c3)SC2)c1	·	-14	6	-0.72	-34	27*	24*	29*
CCCCCCc1nc2ccccc2c(=O)n1NC(=O)c1c(O)c2cccc3c2n(c1=O)CCC3	-31	-8	3	·	-29	2	·	·
O=C(COC(=O)CCc1c[nH]c2ccccc12)Nc1cc([N+](=O)[O-])ccc1Cl	·	-3	8	-0.41	-24	27*	9	8
CCN(c1cccc(C(F)(F)F)c1)S(=O)(=O)c1ccc2c(c1)CCN2C(=O)C1CC1	-13	-8	14	-0.25	-50	24*	14	13
Cc1cccc(C)c1OCCn1nc(C(=O)O)c2ccccc2c1=O	7	-30	10	·	-35	24*	17	23*
O=C(O)CCCC(=O)Nc1nc(-c2ccc(F)cc2)cs1	31	-7	1	0.82	-13	4	·	·
CCOC(=O)C1=C(C)NC(=O)NC1c1cc(Br)c(O)c(OC)c1 (configuration not stated)	20	-6	1	-0.36	10	-3	·	·
Cc1ccc(NC(=O)C(c2ccccc2)C2CCCC2)cc1 (configuration not stated)	-14	2	5	·	-33	24*	7	5
O=S(=O)(c1cccc(-c2n[nH]c(=S)o2)c1)N1CCOCC1	·	12	·	-0.36	15	·	·	·
CC(C)CC(=O)NC(Nc1ccc([N+](=O)[O-])cc1)C(Cl)(Cl)Cl (configuration not stated)	-40	13	2	0.2	14	-3	·	·
COc1ccc(-c2cc(-c3n[nH]c(=S)n3-c3ccccc3OC)[nH]n2)cc1	-14	-15	16	-0.51	-66	32*	37*	66*
O=C(NC(=S)Nc1ccc(CN2CCOCC2)cc1)c1ccc2c(c1)OCCO2	·	-12	·	-0.38	-14	·	·	·
Cc1nn(C)c(C(=O)Nc2ccc(Cn3cccn3)cc2)c1[N+](=O)[O-]	9	-11	0	·	10	25*	-1	0
Cc1ccc(-c2cc(C(=O)Nc3cccnc3)c3ccccc3n2)o1	·	-31	5	-0.07	-36	-4	·	·
Cn1c(=O)[nH]c2nnc(-c3ccc(Cl)c(Cl)c3)nc2c1=O	·	2	·	-0.17	2	·	·	·
Clc1ccc(OCCN2CCN(c3ncnc4sccc34)CC2)cc1	5	-3	8	?	-46	26*	20	20*
SMILES	Insulin prom inh	NPY2 pot ag	NPY-Y2 antag	Ins promoter up	NPY1 pot ag	NPY-Y1 antag	NPY1 antag conf	NPY2 antag ctr
COc1cc(NC(=O)c2ccccc2[N+](=O)[O-])ccc1NC(=O)C(C)C	·	-2	2	-0.32	1	0	·	·
O=C(O)/C(=C\c1ccco1)NC(=O)c1cccc2ccccc12	49	-3	-2	·	-7	8	·	·
Cc1cc(N2CCN(c3cccc(C)c3C)CC2)nc(-c2ccccc2)n1	22	-34	14	0.12	-23	21*	22*	17*
COc1ccc(C2c3[nH]c4ccccc4c3CCN2Cc2cccn2-c2ncccn2)cc1C (configuration not stated)	·	-4	·	·	-12	67*	41*	32*
O=[N+]([O-])c1cccc(-c2noc(COc3ccccc3)n2)c1	·	-2	·	-0.12	-18	25*	4	6
CN1Cc2cc(C(=O)c3cc(Cl)cc(CSc4ncccn4)c3O)cnc2NC1=O	·	-1	4	-1.4	1	21*	-1	15
CSc1cccc(NC(=O)CN(c2ccccc2)S(=O)(=O)N(C)C)c1	34	-17	13	-0.38	44	20*	4	4
CC(C)[C@H](NC(=O)c1ccco1)C(=O)OCC(=O)NC12CC3CC(CC(C3)C1)C2	-95	3	·	-0.36	-12	7	·	·
O=C(COc1ccccc1)NNC(=O)COc1ccc([N+](=O)[O-])cc1	0	6	·	-0.44	1	0	·	·
O=C(OCN1C(=O)c2ccccc2C1=O)c1ccc2c(=O)n3c(nc2c1)CCC3	-9	2	0	·	15	-5	·	·
O=C(C1CCCN(CCCc2ccccc2)C1)N1CCCCC1 (configuration not stated)	-6	3	3	0.11	1	-1	·	·
CCCCCC(=O)Nc1ccccc1N1CCN(c2ccccc2)CC1	·	-16	5	1.2	-49	22*	6	15
Cc1ccc(Cl)cc1N1CCN(C(c2ccc(C#N)cc2)c2nnnn2C2CCCC2)CC1 (configuration not stated)	29	-18	14	-0.63	-12	27*	18	13
CCC(=O)N1CCc2cc(S(=O)(=O)N(CC)c3cccc(C)c3)ccc21	39	-6	5	-1.3	13	2	·	·
